From ChEMBL document CHEMBL1134760, “Evaluation of amino acid-based linkers in potent macrocyclic inhibitors of farnesyl-protein transferase” (Bioorg Med Chem Lett, 2001)
pIC50: −log10 of the molar value.

Tests used:
[1] = molecular target: Protein farnesyltransferase (Homo sapiens, UniProt P49354+P49356); assay: In vitro inhibitory activity to reduce the human farnesyltransferase catalyzed incorporation of [3H]FPP into recombinant Ras-CVIM; type: functional
Summary of the method: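 Human FPTase, [3H]FPP incorporated into recombinant Ras-CVIM. Enzyme at 1 nM, or 10 pM for some compounds.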

[2] = molecular target: Protein farnesyltransferase (Rattus norvegicus, UniProt Q02293+Q04631); assay: In vitro ability to displace radiolabeled FTI from farnesyltransferase in cultured Ha-ras transformed RAT1 cells; type: cell-based
Summary of the method: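 Competitive binding in v-Ha-ras transformed RAT1 cells seeded at 200,000 cells/well and cultured 16 h. [125I]-labelled FTI radiotracer diluted to 1 nM in culture medium with test FTI is added to the monolayers. Incubation 4 h at 37 °C, PBS rinse, trypsinization, gamma counting. Nonspecific binding is taken with 1000-fold excess unlabeled FTI.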

[3] = molecular target: Geranylgeranyl transferase type I (Homo sapiens, UniProt P49354+P53609); assay: In vitro inhibitory activity to reduce the human geranylgeranyl transferase type I (GGPTase-1)-catalyzed incorporation of 3H GGPP (100 nM) into K-Ras-derived peptide; type: functional
[4] = Clearance by iv administration in dogs at a dose of 1 mg/kg; details: dog, in vivo
[5] = rat

C[C@@H]1NCc2cncn2Cc2ccc(C#N)c(c2)Oc2ccc3cccc(c3c2)NC1=O
pIC50 [1]: 7.96 | pIC50 [2]: 6.61 | pIC50 [3]: 5.32

N#Cc1ccc2cc1Oc1ccc3cccc(c3c1)NC(=O)CN(Cc1ccccc1)Cc1cncn1C2
pIC50 [1]: 8.59 | pIC50 [2]: 7.53 | pIC50 [3]: < 4.70

C[C@H]1NCc2cncn2Cc2ccc(C#N)c(c2)Oc2ccc3cccc(c3c2)NC1=O
pIC50 [1]: 8.89 | pIC50 [2]: 7.64 | pIC50 [3]: 6.50

N#Cc1ccc2cc1Oc1ccc3cccc(c3c1)NC(=O)[C@@H](Cc1ccccc1)NCc1cncn1C2
pIC50 [1]: 9.33 | pIC50 [2]: 7.77 | pIC50 [3]: 7.18

N#Cc1ccc2cc1Oc1ccc3cccc(c3c1)NC(=O)[C@@H](Cc1ccccc1)N(Cc1ccccc1)Cc1cncn1C2
pIC50 [1]: 7.30 | pIC50 [2]: 6.24 | pIC50 [3]: < 4.70

N#Cc1ccc2cc1Oc1ccc3cccc(c3c1)C(=O)NCCNC(=O)Cc1cncn1C2
pIC50 [1]: 8.60 | pIC50 [2]: 6.39 | pIC50 [3]: 6.60

C[C@@H]1C(=O)Nc2cccc3ccc(cc23)Oc2cc(ccc2C#N)Cn2cncc2CN1Cc1ccccc1
pIC50 [1]: 7.74 | pIC50 [2]: 6.62 | pIC50 [3]: < 4.70

CN1CC(=O)Nc2cccc3ccc(cc23)Oc2cc(ccc2C#N)Cn2cncc2C1
pIC50 [1]: 8.24 | pIC50 [2]: 6.71 | pIC50 [3]: 5.68

C[C@@H]1C(=O)N(C)c2cccc3ccc(cc23)Oc2cc(ccc2C#N)Cn2cncc2CN1C
pIC50 [2]: 7.82 | pIC50 [3]: 5.17

CC[C@H]1NCc2cncn2Cc2ccc(C#N)c(c2)Oc2ccc3cccc(c3c2)NC1=O
pIC50 [1]: 8.92 | pIC50 [2]: 6.39 | pIC50 [3]: 6.33

CN1C(=O)CNC(=O)Cc2cncn2Cc2ccc(C#N)c(c2)Oc2ccc3cccc1c3c2
pIC50 [1]: 8.18 | pIC50 [2]: 7.19 | pIC50 [3]: 5.96

N#Cc1ccc2cc1Oc1ccc3cccc(c3c1)N1CCN(CC1=O)Cc1cncn1C2
clearance [4]: 5.1 mL/min/kg | half-life [5]: 1 h

N#Cc1ccc2cc1Oc1ccc3cccc(c3c1)NC(=O)[C@@H](Cc1ccccc1)NC(=O)Cc1cncn1C2
pIC50 [1]: 8.46 | pIC50 [2]: 6.51 | pIC50 [3]: 7.54

N#Cc1ccc2cc1Oc1ccc3cccc(c3c1)NC(=O)[C@@H](Cc1cccnc1)NCc1cncn1C2
pIC50 [1]: 8.74 | pIC50 [2]: 5.88 | pIC50 [3]: 6.83

N#Cc1ccc2cc1Oc1ccc3cccc(c3c1)NC(=O)[C@@H](Cc1cccs1)NCc1cncn1C2
pIC50 [1]: 8.68 | pIC50 [2]: 7.37 | pIC50 [3]: 7.14

N#Cc1ccc2cc1Oc1ccc3cccc(c3c1)NC(=O)CNCc1cncn1C2
pIC50 [1]: 8.37 | pIC50 [2]: 7.43 | pIC50 [3]: 6.17

N#Cc1ccc2cc1Oc1ccc3cccc(c3c1)C(=O)NCCCNCc1cncn1C2
pIC50 [1]: 8.64 | pIC50 [2]: 7.00 | pIC50 [3]: 6.05

CN1CC(=O)N(C)c2cccc3ccc(cc23)Oc2cc(ccc2C#N)Cn2cncc2C1
pIC50 [1]: 8.08 | pIC50 [2]: 7.89 | pIC50 [3]: 4.89

C[C@H]1NC(=O)Cc2cncn2Cc2ccc(C#N)c(c2)Oc2ccc3cccc(c3c2)NC1=O
pIC50 [1]: 8.48 | pIC50 [2]: 6.59 | pIC50 [3]: 7.30

CN1C(=O)CNCc2cncn2Cc2ccc(C#N)c(c2)Oc2ccc3cccc1c3c2
pIC50 [1]: 7.82 | pIC50 [2]: 7.26 | pIC50 [3]: 5.17

N#Cc1ccc2cc1Oc1ccc3cccc(c3c1)NC(=O)CNC(=O)Cc1cncn1C2
pIC50 [1]: 8.42 | pIC50 [2]: 7.17 | pIC50 [3]: 6.82

CN1Cc2cncn2Cc2ccc(C#N)c(c2)Oc2ccc3cccc(c3c2)NC(=O)[C@H]1Cc1ccccc1
pIC50 [1]: 8.57 | pIC50 [2]: 6.74 | pIC50 [3]: 6.46

C[C@H]1NCc2cncn2Cc2ccc(C#N)c(c2)Oc2ccc3cccc(c3c2)N(C)C1=O
pIC50 [1]: 7.80 | pIC50 [2]: 7.77 | pIC50 [3]: 5.50

N#Cc1ccc2cc1Oc1ccc3cccc(c3c1)C(=O)NCCNCc1cncn1C2
pIC50 [1]: 8.35 | pIC50 [2]: 8.15 | pIC50 [3]: 7.11

C[C@@H]1C(=O)Nc2cccc3ccc(cc23)Oc2cc(ccc2C#N)Cn2cncc2CN1C
pIC50 [1]: 8.15 | pIC50 [2]: < 7.00 | pIC50 [3]: 5.91
